Four compounds from ChEMBL document CHEMBL5233208, “Optimization of P2Y12 Antagonist Ethyl 6-(4-((Benzylsulfonyl)carbamoyl)piperidin-1-yl)-5-cyano-2-methylnicotinate (AZD1283) Led to the Discovery of an Oral Antiplatelet Agent with Improved Druglike Properties” (J Med Chem, 2019) can be followed below.

Activity calls are given as the source filed them. The calls are words filed in the database; no cut-off is given here.

Data set [1] deals with Rattus norvegicus. The experiment in a line: Antithrombotic activity in anesthetized Wistar rat model of tail-bleeding assessed as increase in bleeding weight at 20 mg/kg, po administered as single dose measured at 1.5 hrs post dose. Format: functional. The method in brief: (§1)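 Male rats (250–300 g, n = 10 per dose) acclimatized at least 7 days, then dosed by oral gavage. At 1.5 h, anesthetized with 2% pentobarbital i.p. at 50 mg/kg. Tail transected 4 mm from the tip and immersed in saline at 37 °C; bleeding ended when no blood appeared for 30 s. Bleeding time and blood loss weight recorded as mean ± SEM.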

Data set [2] relates to Rattus norvegicus. Briefly: Antithrombotic activity in anesthetized Wistar rat model of FeCL3-induced carotid artery thrombosis assessed as reduction in thrombus weight po administered as single dose measured at 1.5 hrs post dose. In kind it is functional. A digest of the protocol:
(§2)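 Compounds in 0.5% CMC-Na given to Wistar rats as a single oral gavage dose (10 mL/kg). Rats anesthetized with 2% pentobarbital i.p. at 50 mg/kg and kept on a heating pad. At 1.5 h post-dose, filter paper soaked in 20% FeCl3 applied to the isolated left carotid artery for 10 min; thrombus weight recorded. Mean ± SEM, n = 10.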

Data set [3] concerns Rattus norvegicus. Briefly: Antithrombotic activity in anesthetized Wistar rat model of tail-bleeding assessed as increase in bleeding weight at 10 mg/kg, po administered as single dose measured at 1.5 hrs post dose. Format: functional. A digest of the protocol: as §1
For data set [4], the system named is Rattus norvegicus. Briefly: Antithrombotic activity in anesthetized Wistar rat model of tail-bleeding assessed as increase in bleeding weight at […], po administered as single dose measured at 1.5 hrs post dose. In kind it is functional.
Data set [5] concerns Rattus norvegicus. Briefly: Antithrombotic activity in anesthetized Wistar rat model of tail-bleeding assessed as increase in bleeding weight at 5 mg/kg, po administered as single dose measured at 1.5 hrs post dose. In kind it is functional. A digest of the protocol:
as §1

Data set [6] relates to Rattus norvegicus. The experiment in a line: Antithrombotic activity in anesthetized Wistar rat model of tail-bleeding assessed as increase in bleeding time po administered as single dose measured at 1.5 hrs post dose. In kind it is functional. The method in brief: as §1
The nature of data set [7]: Half life in Sprague-Dawley rat at 5 mg/kg,po measured up to 24 hrs by LC-MS/MS analysis. The following applies: in vivo. In kind it is ADME, organism-based.
Data set [8] is described as follows: Metabolic stability in dog liver microsomes assessed as intrinsic clearance at 0.1 µM measured up to 60 mins in presence of NADPH regeneration system by LC-MS/MS analysis. Particulars: 1 h. For orientation: Microsomes from liver hold many membrane-bound enzymes, among them those of drug oxidation.
For data set [9], the species on record is Homo sapiens. Briefly: Antiplatelet activity in human platelet-rich plasma assessed as inhibition of ADP-induced platelet aggregation by aggregometry. In kind it is functional. A digest of the protocol:
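Human PRP from healthy donors free of aspirin/NSAIDs for at least two weeks, drawn into ACD; PRP spun at 300 g for 10 min, PPP at 2000 g. Compound in 0.5% DMSO preincubated 2 min at 37 °C with stirring (900 rpm). Aggregation induced by 10 μM ADP (final) and followed optically for 5 min.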

Data set [10] in a line: Metabolic stability in rat liver microsomes assessed as intrinsic clearance at 0.1 µM measured up to 60 mins in presence of NADPH regeneration system by LC-MS/MS analysis. The following applies: 1 h.
Data set [11] is described as follows: AUC (0 to infinity) in Sprague-Dawley rat at 5 mg/kg,po measured up to 24 hrs by LC-MS/MS analysis. In kind it is ADME, organism-based. The arrangement: time < 24 hrs, dose 5 mg/kg, route po. Particulars: in vivo.
Data set [12] is described as follows: Metabolic stability in human liver microsomes assessed as half life at […] measured up to 60 mins in presence of NADPH regeneration system by LC-MS/MS analysis. In kind it is ADME, Microsome.
Data set [13] deals with T1, Cytochrome P450 3A4 (Homo sapiens, UniProt P08684). The experiment in a line: Inhibition of CYP3A4 in human liver microsomes using Midazolam as substrate preincubated for 10 mins followed by NADPH addition and measured after 15 mins by LC-MS/MS analysis.
Data set [14] is described as follows: Tmax in Sprague-Dawley rat at 5 mg/kg,po measured up to 24 hrs by LC-MS/MS analysis. Format: ADME, organism-based. The following applies: in vivo.
The target of data set [15] is Cytochrome P450 2D6 (Homo sapiens, UniProt P10635). Briefly: Inhibition of CYP2D6 in human liver microsomes using dextromethorphan as substrate preincubated for 10 mins followed by NADPH addition and measured after 15 mins by LC-MS/MS analysis.
Data set [16] is described as follows: Metabolic stability in human liver microsomes assessed as intrinsic clearance at 0.1 µM measured up to 60 mins in presence of NADPH regeneration system by LC-MS/MS analysis. Particulars: 1 h.
Data set [17] in a line: Metabolic stability in rat liver microsomes assessed as half life at […] measured up to 60 mins in presence of NADPH regeneration system by LC-MS/MS analysis. In kind it is ADME, Microsome.
The target of data set [18] is T1, Cytochrome P450 3A4. The experiment in a line: Inhibition of CYP3A4 in human liver microsomes using testosterone as substrate preincubated for 10 mins followed by NADPH addition and measured after 15 mins by LC-MS/MS analysis.
The nature of data set [19]: Metabolic stability in dog liver microsomes assessed as half life at […] measured up to 60 mins in presence of NADPH regeneration system by LC-MS/MS analysis. In kind it is ADME, Canis lupus familiaris, Microsome.
A short description of data set [20]: Cmax in Sprague-Dawley rat at 5 mg/kg,po measured up to 24 hrs by LC-MS/MS analysis. In kind it is ADME, organism-based. Also noted: time < 24 hrs, dose 5 mg/kg, route po. Particulars: in vivo.
Data set [21] has as its target T2, Cytochrome P450 1A2 (Homo sapiens, UniProt P05177).
T2 sequence (P05177 whole entry): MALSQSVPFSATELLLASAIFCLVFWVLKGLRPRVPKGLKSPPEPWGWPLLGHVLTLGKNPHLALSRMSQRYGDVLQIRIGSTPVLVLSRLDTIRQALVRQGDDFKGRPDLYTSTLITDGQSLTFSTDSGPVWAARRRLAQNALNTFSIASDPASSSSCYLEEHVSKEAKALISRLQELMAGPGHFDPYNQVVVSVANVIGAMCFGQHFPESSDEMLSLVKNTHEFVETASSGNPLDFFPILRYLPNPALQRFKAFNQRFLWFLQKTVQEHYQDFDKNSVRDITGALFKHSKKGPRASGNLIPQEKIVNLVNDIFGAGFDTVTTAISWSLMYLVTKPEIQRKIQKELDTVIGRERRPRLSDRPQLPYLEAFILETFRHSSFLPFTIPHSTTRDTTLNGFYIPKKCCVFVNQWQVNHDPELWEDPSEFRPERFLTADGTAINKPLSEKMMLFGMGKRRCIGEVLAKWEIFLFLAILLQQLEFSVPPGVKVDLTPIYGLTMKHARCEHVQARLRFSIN
Briefly: Inhibition of CYP1A2 in human liver microsomes using phenacetin as substrate preincubated for 10 mins followed by NADPH addition and measured after 15 mins by LC-MS/MS analysis.

The target in data set [22] is Cytochrome P450 2C19 (Homo sapiens, UniProt P33261). The experiment in a line: Inhibition of CYP2C19 in human liver microsomes using S-mephenytoin as substrate preincubated for 10 mins followed by NADPH addition and measured after 15 mins by LC-MS/MS analysis.
Data set [23] concerns Rattus norvegicus. Briefly: Antithrombotic activity in anesthetized Wistar rat model of FeCL3-induced carotid artery thrombosis assessed as reduction in thrombus weight at 10 mg/kg, po administered as single dose measured at 1.5 hrs post dose. In kind it is functional, organism-based. A digest of the protocol:
as §2

Data set [24] deals with Cytochrome P450 2C9 (Homo sapiens, UniProt P11712). The experiment in a line: Inhibition of CYP2C9 in human liver microsomes using tolbutamide as substrate preincubated for 10 mins followed by NADPH addition and measured after 15 mins by LC-MS/MS analysis.
Data set [25] is described as follows: MRT in Sprague-Dawley rat at 5 mg/kg,po measured up to 24 hrs by LC-MS/MS analysis. Format: ADME, organism-based. Particulars: in vivo.
Data set [26] can be described thus: Oral bioavailability in Sprague-Dawley rat at 5 mg/kg,po measured up to 24 hrs by LC-MS/MS analysis. In kind it is ADME, organism-based. The following applies: in vivo.
Data set [27] relates to Rattus norvegicus. The experiment in a line: Antithrombotic activity in anesthetized Wistar rat model of FeCL3-induced carotid artery thrombosis assessed as reduction in thrombus weight by measuring inhibition of thrombosis formation at 40 mg/kg, po administered as single dose measured at 1.5 hrs post dose. In kind it is functional. Also noted: scale not given: the % may be the effect or the level left. The method in brief:
as §2

In data set [28] the test system is Rattus norvegicus. Briefly: Antithrombotic activity in anesthetized Wistar rat model of tail-bleeding assessed as increase in bleeding weight at 40 mg/kg, po administered as single dose measured at 1.5 hrs post dose. In kind it is functional. The method in brief:
as §1

Data set [29] relates to Rattus norvegicus. The experiment in a line: Antithrombotic activity in anesthetized Wistar rat model of tail-bleeding assessed as increase in bleeding time at 40 mg/kg, po administered as single dose measured at 1.5 hrs post dose. Format: functional. A digest of the protocol:
as §1

T1 sequence (P08684 whole entry): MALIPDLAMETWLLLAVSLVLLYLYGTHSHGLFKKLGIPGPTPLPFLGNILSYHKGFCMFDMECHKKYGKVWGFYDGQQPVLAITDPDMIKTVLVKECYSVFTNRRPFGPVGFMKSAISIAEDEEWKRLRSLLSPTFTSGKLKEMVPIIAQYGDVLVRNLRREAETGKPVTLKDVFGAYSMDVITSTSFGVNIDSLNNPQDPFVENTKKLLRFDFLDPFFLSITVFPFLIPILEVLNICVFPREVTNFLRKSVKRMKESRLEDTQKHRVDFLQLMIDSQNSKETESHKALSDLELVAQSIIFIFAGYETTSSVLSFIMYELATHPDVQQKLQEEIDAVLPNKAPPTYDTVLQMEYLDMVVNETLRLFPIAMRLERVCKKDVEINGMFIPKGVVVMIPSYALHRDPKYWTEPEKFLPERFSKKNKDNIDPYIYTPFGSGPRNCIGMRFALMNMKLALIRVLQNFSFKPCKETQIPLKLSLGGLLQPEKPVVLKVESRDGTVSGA
Chain of Cytochrome P450 2C19 (P33261 whole entry): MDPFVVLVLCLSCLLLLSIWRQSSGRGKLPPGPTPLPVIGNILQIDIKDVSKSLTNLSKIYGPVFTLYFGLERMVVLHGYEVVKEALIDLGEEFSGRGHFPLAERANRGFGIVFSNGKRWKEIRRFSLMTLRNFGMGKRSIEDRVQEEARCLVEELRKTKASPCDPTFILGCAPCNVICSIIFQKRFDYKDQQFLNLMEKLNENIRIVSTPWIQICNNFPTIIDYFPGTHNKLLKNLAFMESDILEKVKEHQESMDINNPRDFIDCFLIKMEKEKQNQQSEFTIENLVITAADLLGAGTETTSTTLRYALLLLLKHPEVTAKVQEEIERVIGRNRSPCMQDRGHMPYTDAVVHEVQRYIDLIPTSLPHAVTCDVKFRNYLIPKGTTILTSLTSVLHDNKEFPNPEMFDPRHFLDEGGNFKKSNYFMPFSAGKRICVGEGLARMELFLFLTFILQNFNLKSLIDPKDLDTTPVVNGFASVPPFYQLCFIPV
Chain of Cytochrome P450 2D6 (P10635 whole entry): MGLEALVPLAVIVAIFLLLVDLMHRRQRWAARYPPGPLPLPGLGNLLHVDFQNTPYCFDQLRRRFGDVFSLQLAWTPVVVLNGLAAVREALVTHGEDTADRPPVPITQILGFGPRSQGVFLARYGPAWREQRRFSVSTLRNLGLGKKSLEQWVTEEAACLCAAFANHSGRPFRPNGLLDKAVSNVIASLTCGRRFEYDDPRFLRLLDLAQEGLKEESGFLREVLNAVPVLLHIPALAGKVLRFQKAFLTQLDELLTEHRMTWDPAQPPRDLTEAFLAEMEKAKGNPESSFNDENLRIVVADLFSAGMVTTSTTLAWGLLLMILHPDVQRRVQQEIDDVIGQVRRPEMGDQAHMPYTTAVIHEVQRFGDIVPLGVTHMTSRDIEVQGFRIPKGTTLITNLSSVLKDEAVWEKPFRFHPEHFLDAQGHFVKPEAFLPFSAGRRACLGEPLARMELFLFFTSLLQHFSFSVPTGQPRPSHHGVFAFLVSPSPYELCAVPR
Chain of Cytochrome P450 2C9 (P11712 whole entry): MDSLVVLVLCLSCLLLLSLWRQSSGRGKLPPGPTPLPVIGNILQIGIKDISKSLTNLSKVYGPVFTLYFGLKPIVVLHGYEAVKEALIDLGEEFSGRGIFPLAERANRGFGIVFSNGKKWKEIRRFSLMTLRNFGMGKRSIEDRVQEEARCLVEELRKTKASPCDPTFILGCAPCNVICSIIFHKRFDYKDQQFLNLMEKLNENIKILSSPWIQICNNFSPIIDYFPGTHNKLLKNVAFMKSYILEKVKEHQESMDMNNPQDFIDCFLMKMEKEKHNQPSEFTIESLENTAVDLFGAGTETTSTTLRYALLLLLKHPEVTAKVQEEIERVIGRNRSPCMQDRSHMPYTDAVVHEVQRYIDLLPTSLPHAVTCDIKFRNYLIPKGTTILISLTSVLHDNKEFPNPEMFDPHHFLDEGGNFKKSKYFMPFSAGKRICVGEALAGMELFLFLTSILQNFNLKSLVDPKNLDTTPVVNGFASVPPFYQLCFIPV

As a reminder, the ED50 is the dose that gives a 50% effect, or the effect in half of the subjects. On to `COC(=O)[C@H](c1ccccc1Cl)N1CCc2sccc2C1` [CLOPIDOGREL], for which the Activity in data set [1] stood at 1.99 g; in [3], 1.2 g; in data set [4], 0.44 g; in data set [5], 0.7 g. Also, the ED50 in data set [2] turned out to be 7 mg/kg. Besides, in data set [6], the ED100 came out at 2.36 mg/kg.

By half-life is commonly meant the time in which the quantity being followed falls by half. Broadly, the IC50 is the concentration at which inhibition is half-maximal. The term AUC(0-inf) denotes the area under the concentration-time curve extrapolated to infinity. What is called Tmax is the time from dosing to the highest level. Usually Cmax stands for the maximum level reached in the sampled fluid or tissue. A word on the MRT: it is the average time that molecules of a dose stay in the body. On to `CC1(C(=O)NS(=O)(=O)c2ccc(Cl)s2)CCN(c2nc3c(cc2C#N)C(=O)OC3)CC1`, for which the half-life in data set [7] was 1.26 h; in data set [12], 3.4 h; in [17], 1.27 h; in data set [19] it was 3.34 h. Further, the results for the intrinsic clearance in [8], in data set [10] and in [16] were 10.5 mL/min/g, 27.6 mL/min/g and 10.3 mL/min/g, respectively. Moreover, the IC50 is 1.64 µM in data set [9]; greater than 50 µM in [13]; greater than 50 µM in data set [15]; greater than 50 µM in data set [18]; greater than 50 µM in [21]; 7.75 µM in data set [22]. The same compound registered an IC50 in [24] greater than 50 µM. Besides, the AUC(0-inf) in [11] amounted to 1060 ng·h/mL. Moreover, in [14], the Tmax is 0.25 h. The Cmax in data set [20] stood at 479 ng/mL. For the same compound, the result in data set [23] was Active. In [25], the MRT was determined as 1.98 h.

By bioavailability is commonly meant the share of a dose that reaches the circulation, judged against a reference dose that is usually intravenous. As to `Cc1ccc(CS(=O)(=O)NC(=O)C2(C)CCN(c3nc4c(cc3C#N)C(=O)OC4)CC2)cc1`, the Activity in [1] worked out at 0.43 g; in [3], 0.39 g; in [27], 56%; in data set [4] it was 0.24 g; in data set [28], 0.66 g; in data set [5] it was 0.31 g. Besides, the half-life is 2.91 h in data set [7], 3.47 h in data set [12], 1.48 h in data set [17] and 1.62 h in data set [19]. Besides, the intrinsic clearance in data set [8] came out at 116.3 mL/min/g; in data set [10] it was 10.6 mL/min/g; in data set [16], 10.1 mL/min/g. The compound also had a bioavailability in [26] of 51%. In [9], the IC50 amounted to 2.94 µM. In data set [11], the AUC(0-inf) came to 4120 ng·h/mL. Also, the median effective dose (ED50) in [2] is 27 mg/kg. Moreover, the Tmax in data set [14] came out at 0.25 h. In data set [29], the Time is listed as 33.09 min. The concentration in data set [20] peaked (Cmax) at 1660 ng/mL. Also, in [6], the ED100 is 7.58 mg/kg. Moreover, the outcome in data set [23] was Active. This compound showed an MRT in [25] of 3.64 h.

Regarding `N#Cc1cc2c(nc1N1CCC(C(=O)NS(=O)(=O)c3ccc(Cl)s3)CC1)COC2=O`, the half-life in [7] is 2.4 h; in data set [12], 1.32 h; in data set [17] it was 2.53 h; in data set [19] it was 2.85 h. Also, the intrinsic clearance in data set [8] is 12.3 mL/min/g; in [10] it was 13.8 mL/min/g; in data set [16], 26.6 mL/min/g. Further, the IC50 in data set [9] is 4.47 µM; in data set [13], greater than 50 µM; in [15], greater than 50 µM; in [18], greater than 50 µM; in data set [21], greater than 50 µM; in [22], 28.5 µM. The IC50 in data set [24] was greater than 50 µM. In [11], this compound had an AUC(0-inf) of 417 ng·h/mL. The Tmax in data set [14] came to 0.25 h. For the same compound, the Cmax in [20] is 225 ng/mL. Further, the MRT in data set [25] turned out to be 2.31 h.
